Results published in ChEMBL document CHEMBL5724801, “EUbOPEN Chemogenomics Library - Multiplex” (2024).
“And” between values parts separate entries of the source, which are not always exact repeats. Equal values may be shown once.

system: U2OS; assay: Multiplex assay against U2OS; format: toxicity, cell-based; details: human, 12 h, 1 µM, compound concentration 1 uM
Method in brief: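 Phenotypes for tubulin, mitochondrial mass and membrane permeability are expressed as per cents of healthy-nucleus cells. Cells were stained live at seeding with Hoechst33342, BioTracker Green Microtubule Cytoskeleton Dye, MitoTracker Red and Annexin V Alexa Fluor 680, then imaged after compound addition on a CQ1 microscope at 37°C and 5% CO2. Machine-learning gating in CellPathfinder separated Hoechst high-intensity objects from normal cells, divided normal cells by nuclear state (healthy, pyknosed, fragmented) and divided pyknosed cells into mitotic or apoptotic.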

SMILES	Population Apoptotic (%)	Population Fragmented Nuclei (%)	Population Healthy Nuclei (%)	Population Hoechst High Intensity Objects (%)	Population Membrane Permeable-Phenotype (%)	Population Mitochondria Different-Phenotype (%)	Population Mitotic Cells (%)	Population Normal (%)	Population Pyknosed Nuclei (%)	Population Tubulin-Different-Phenotype (%)
Cc1c(C(=O)NCCCN(C)C)sc2ncnc(Nc3ccc(F)cc3OC(C)CF)c12 (centres undefined)	44.9% and 30.77%	1.42% and 2.65%	84.66% and 80.13%	0%	0.67% and 4.13%	0% and 15.7%	55.1% and 69.23%	100%	13.92% and 17.22%	2.68% and 0%
Cc1cc(=O)n(C)c2cc(N3C(=O)CC[C@H](NS(=O)(=O)CC(C)C)[C@H]3c3ccc(Cl)cc3)ccc12	87% and 63%	24% and 21%	66% and 68%	3% and 1%	3% and 2%	1% and 2%	12% and 36%	96% and 98%	9% and 10%	1%

same assay, conditions: human, 12 h, 1 µM, compound concentration 1 uM

SMILES	Total Cell Count
Cc1c(C(=O)NCCCN(C)C)sc2ncnc(Nc3ccc(F)cc3OC(C)CF)c12 (centres undefined)	352 and 151
Cc1cc(=O)n(C)c2cc(N3C(=O)CC[C@H](NS(=O)(=O)CC(C)C)[C@H]3c3ccc(Cl)cc3)ccc12	263 and 110

same assay, conditions: human, 12 h, 10 µM, compound concentration 10 uM

SMILES	Population Apoptotic (%)	Population Fragmented Nuclei (%)	Population Healthy Nuclei (%)	Population Hoechst High Intensity Objects (%)	Population Membrane Permeable-Phenotype (%)	Population Mitotic Cells (%)	Population Normal (%)	Population Pyknosed Nuclei (%)	Population Tubulin-Different-Phenotype (%)	Population Mitochondria Different-Phenotype (%)
Cc1c(C(=O)NCCCN(C)C)sc2ncnc(Nc3ccc(F)cc3OC(C)CF)c12 (centres undefined)	33.33% and 29.55%	6.74% and 4.73%	69.66% and 65.54%	0%	10.97% and 18.56%	66.67% and 70.45%	100%	23.6% and 29.73%	31.61% and 29.9%	
Cc1cc(=O)n(C)c2cc(N3C(=O)CC[C@H](NS(=O)(=O)CC(C)C)[C@H]3c3ccc(Cl)cc3)ccc12	57%	21% and 16%	55% and 60%	5% and 3%	63% and 35%	42%	94% and 96%	23%	65% and 60%	44% and 68%

same assay, conditions: human, 12 h, 10 µM, compound concentration 10 uM

SMILES	Total Cell Count
Cc1cc(=O)n(C)c2cc(N3C(=O)CC[C@H](NS(=O)(=O)CC(C)C)[C@H]3c3ccc(Cl)cc3)ccc12	240 and 83

same assay, conditions: human, 24 h, 1 µM, compound concentration 1 uM

SMILES	Population Apoptotic (%)	Population Fragmented Nuclei (%)	Population Healthy Nuclei (%)	Population Hoechst High Intensity Objects (%)	Population Membrane Permeable-Phenotype (%)	Population Mitotic Cells (%)	Population Normal (%)	Population Pyknosed Nuclei (%)	Population Tubulin-Different-Phenotype (%)	Total Cell Count
Cc1c(C(=O)NCCCN(C)C)sc2ncnc(Nc3ccc(F)cc3OC(C)CF)c12 (centres undefined)	56% and 51.85%	3.61% and 5.17%	85.77% and 79.31%	0%	1.49% and 4.35%	44% and 48.15%	100%	10.62% and 15.52%	1.98% and 0%	471 and 174
Cc1cc(=O)n(C)c2cc(N3C(=O)CC[C@H](NS(=O)(=O)CC(C)C)[C@H]3c3ccc(Cl)cc3)ccc12	74% and 82%	20% and 18%	68% and 69%	3% and 1%	6% and 9%	25% and 17%	96% and 98%	11%	4% and 6%	322 and 146

same assay, conditions: human, 24 h, 1 µM, compound concentration 1 uM

SMILES	Population Mitochondria Different-Phenotype (%)
Cc1cc(=O)n(C)c2cc(N3C(=O)CC[C@H](NS(=O)(=O)CC(C)C)[C@H]3c3ccc(Cl)cc3)ccc12	3% and 2%

same assay, conditions: human, 24 h, 10 µM, compound concentration 10 uM

SMILES	Population Apoptotic (%)	Population Fragmented Nuclei (%)	Population Healthy Nuclei (%)	Population Hoechst High Intensity Objects (%)	Population Membrane Permeable-Phenotype (%)	Population Mitotic Cells (%)	Population Normal (%)	Population Pyknosed Nuclei (%)	Population Tubulin-Different-Phenotype (%)	Total Cell Count
Cc1c(C(=O)NCCCN(C)C)sc2ncnc(Nc3ccc(F)cc3OC(C)CF)c12 (centres undefined)	35% and 38.46%	3.34% and 4.57%	63.26% and 58.29%	0%	3.96% and 12.75%	65% and 61.54%	100%	33.4% and 37.14%	59.08% and 40.2%	479 and 175
Cc1cc(=O)n(C)c2cc(N3C(=O)CC[C@H](NS(=O)(=O)CC(C)C)[C@H]3c3ccc(Cl)cc3)ccc12	71% and 81%	20% and 26%	56% and 62%	5% and 2%	25% and 36%	28% and 18%	94% and 97%	23% and 10%	28% and 50%	262 and 108

same assay, conditions: human, 24 h, 10 µM, compound concentration 10 uM

SMILES	Population Mitochondria Different-Phenotype (%)
Cc1cc(=O)n(C)c2cc(N3C(=O)CC[C@H](NS(=O)(=O)CC(C)C)[C@H]3c3ccc(Cl)cc3)ccc12	40% and 59%

same assay, conditions: human, 48 h, 1 µM, compound concentration 1 uM

SMILES	Population Apoptotic (%)	Population Fragmented Nuclei (%)	Population Healthy Nuclei (%)	Population Hoechst High Intensity Objects (%)	Population Membrane Permeable-Phenotype (%)	Population Mitochondria Different-Phenotype (%)	Population Mitotic Cells (%)	Population Normal (%)	Population Pyknosed Nuclei (%)	Population Tubulin-Different-Phenotype (%)
Cc1c(C(=O)NCCCN(C)C)sc2ncnc(Nc3ccc(F)cc3OC(C)CF)c12 (centres undefined)	48.89% and 51.28%	4.16% and 5.07%	85.73% and 80.8%	0	1.31% and 1.35%	0.13% and 8.52%	51.11% and 48.72%	100	10.11% and 14.13%	2.1% and 0.45%
Cc1cc(=O)n(C)c2cc(N3C(=O)CC[C@H](NS(=O)(=O)CC(C)C)[C@H]3c3ccc(Cl)cc3)ccc12	77% and 95%	14% and 15%	73%	1	4% and 6%	3% and 5%		98	11% and 10%	2% and 4%

same assay, conditions: human, 48 h, 1 µM, compound concentration 1 uM

SMILES	Total Cell Count
Cc1cc(=O)n(C)c2cc(N3C(=O)CC[C@H](NS(=O)(=O)CC(C)C)[C@H]3c3ccc(Cl)cc3)ccc12	508 and 199

same assay, conditions: human, 48 h, 10 µM, compound concentration 10 uM

SMILES	Population Apoptotic (%)	Population Fragmented Nuclei (%)	Population Healthy Nuclei (%)	Population Hoechst High Intensity Objects (%)	Population Membrane Permeable-Phenotype (%)	Population Mitotic Cells (%)	Population Normal (%)	Population Pyknosed Nuclei (%)	Population Tubulin-Different-Phenotype (%)	Population Mitochondria Different-Phenotype (%)
Cc1c(C(=O)NCCCN(C)C)sc2ncnc(Nc3ccc(F)cc3OC(C)CF)c12 (centres undefined)	53.75% and 63.55%	4.47% and 3.47%	48.42% and 34.68%	0.19% and 1.14%	12.31% and 18.33%	46.25% and 36.45%	99.81% and 98.86%	47.11% and 61.85%	44.62% and 53.33%	
Cc1cc(=O)n(C)c2cc(N3C(=O)CC[C@H](NS(=O)(=O)CC(C)C)[C@H]3c3ccc(Cl)cc3)ccc12	84% and 71%	25% and 21%	51% and 60%	6% and 5%	15% and 30%	15% and 28%	93% and 94%	22% and 18%	10% and 23%	15% and 35%

same assay, conditions: human, 48 h, 10 µM, compound concentration 10 uM

SMILES	Total Cell Count
Cc1cc(=O)n(C)c2cc(N3C(=O)CC[C@H](NS(=O)(=O)CC(C)C)[C@H]3c3ccc(Cl)cc3)ccc12	331 and 120
